According to paper PMC9097774 (International Journal of Oncology, 2022):

Tests used:
[1] = cited from earlier work
[2] = system: p53 phosphorylation in HepG2 and Huh7 cells; assay: Western blotting of p53 and phosphorylated p53; type: cell-based, human; details: 24 h; BB 0.6 and 1.2 µM; Vs 4.0 µM
Summary of the method: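 HepG2 and Huh7 cells were treated 24 h in RPMI with test compound (0.6 or 1.2 µM) or reference HDAC inhibitor (4.0 µM). Whole-cell extracts were made in SDS/deoxycholate/NP-40 buffer with protease inhibitors. Samples of 30 µg protein were run on 7.5% or 12% SDS-PAGE and blotted to PVDF. Blots were milk-blocked, given primary antibody overnight at 4°C, then HRP secondary (1:10,000) for 1 h. Tubulin served as loading control.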

[3] = system: GLUT2 expression in HepG2 and Huh7 cells; assay: Western blotting of GLUT2; type: cell-based, human; details: Fig. S1
HepG2 cells = assay: Glycolytic activity; type: cell-based, human; details: cell culture supernatant; Fig. S1
Summary of the method: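 Glucose remaining and lactate released into the cell culture supernatant were measured with a blood gas analyser.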

HDAC1 = HDAC1 (Homo sapiens, UniProt Q13547); assay: Cell free fluorogenic HDAC assay; type: biochemical; details: IC50 and two-fold IC50 concentrations; control set to 100%
Chain of HDAC1 (Q13547 whole entry): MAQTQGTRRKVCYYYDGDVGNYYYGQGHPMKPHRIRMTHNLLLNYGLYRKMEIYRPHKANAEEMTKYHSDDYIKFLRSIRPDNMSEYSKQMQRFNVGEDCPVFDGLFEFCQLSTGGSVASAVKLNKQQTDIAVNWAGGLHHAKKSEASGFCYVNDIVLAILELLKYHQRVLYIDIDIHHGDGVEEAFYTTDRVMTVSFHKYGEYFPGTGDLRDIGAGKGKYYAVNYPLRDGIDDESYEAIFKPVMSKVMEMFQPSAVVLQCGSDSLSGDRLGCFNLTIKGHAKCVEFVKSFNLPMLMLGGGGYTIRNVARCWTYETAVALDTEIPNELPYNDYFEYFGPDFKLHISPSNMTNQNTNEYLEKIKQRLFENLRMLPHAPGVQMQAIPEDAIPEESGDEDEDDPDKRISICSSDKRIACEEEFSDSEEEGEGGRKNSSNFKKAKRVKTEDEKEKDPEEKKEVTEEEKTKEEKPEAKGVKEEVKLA

effect on activity of HDAC1 (HDAC1) | Compound | therapeutic concentration [1] | phosphorylation of p53 [2] | Protein expression levels of GLUT2 [3] | glycolytic activity (glucose consumption, lactate production) (HepG2 cells)
– | CNC(=O)c1cc(Oc2ccc(NC(=O)Nc3ccc(Cl)c(C(F)(F)F)c3)cc2)ccn1 [sorafenib] | ~ 8 µM | – | – | –
potent inhibitory effects | O=C(CCCCCCC(=O)Nc1ccccc1)NO [vorinostat] | – | no increase in p53 phosphorylation | markedly reduced the expression of GLUT2 | no such reduction in glycolytic activity could be observed
